Compound activity deposited in PubChem BioAssay by Sanford-Burnham Center for Chemical Genomics.
Mdm2 MdmX PPI: inhibitors of human Mdm2-MdmX association, primary screen, cell-based, luminescence, split luciferase, SaOS-2, uHTS; Protein Mdm4 (Homo sapiens) + E3 ubiquitin-protein ligase Mdm2 (Homo sapiens), …; SaOS-2 split-luciferase Mdm2/MdmX complementation; inhibition, % at 8 µM; actives 3% (n = 330,000); AID 485346, 2010;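 active = inhibition of at least 50% at 8 µM in the primary screen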
Apaf-1 inh: inhibitors of human Apaf-1 apoptosome, primary screen, biochemical, DEVD-Rh110 fluorescence, uHTS. Apoptotic protease-activating factor 1 (Homo sapiens), O14727. reconstituted apoptosome caspase-3 activity. inhibition, % at 20 µM. actives 0.71% (n = 330,000). AID 489030, 2010; active = inhibition of at least 40% at 20 µM;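 note: plate controls were DMSO wells for no effect and DEVD-CHO caspase inhibitor wells for full effect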
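Material: reconstituted apoptosome with Apaf-1, cytochrome c, caspase-9, procaspase-3, dATP; medium: pH 7.5 Hepes buffer with CHAPS, BSA, DTT; also added: cytochrome c and DEVD-Rh110 substrate; timing: 30 min plus 50 min, RT; signal: Rh110 fluorescence intensity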
UBC13 inh: UBC13 polyubiquitin chain formation inhibitors, primary screen, biochemical, TR-FRET, uHTS. actives 0.47% (n = 330,000). Ubiquitin-conjugating enzyme E2 N (Homo sapiens), P61088. inhibition, % at 20 µM; in the data active = inhibition above about 45%, passing the limit was not always enough
Target sequence (P61088 whole entry, looked up): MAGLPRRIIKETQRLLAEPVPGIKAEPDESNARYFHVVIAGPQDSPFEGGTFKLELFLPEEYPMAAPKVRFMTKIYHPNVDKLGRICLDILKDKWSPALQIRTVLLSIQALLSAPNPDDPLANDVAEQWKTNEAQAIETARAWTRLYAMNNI
UPR XBP1 act: activators of adaptive XBP1 UPR arm, primary screen, cell-based, CHO-XBP1 luciferase reporter, luminescence, uHTS. activation, % at 20 µM. IRE1-XBP1 UPR activation; percent of tunicamycin response, DMSO as zero. actives 0.33% (n = 330,000);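 active = versus positive control, 20 µM dose yields 30% or more activation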;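 note: 100% = tunicamycin at 10 µg/mL and 0% = DMSO only wells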
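Assay system: CHO-XBP1 luciferase reporter cells; Schedule: 6 h treatment, 37 °C; Detection: glow luminescence from Steady-Glo reagent; Benchmarks: high control tunicamycin 10 µg/mL final, low control DMSO vehicle only.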
UPR CHOP act: activators of apoptotic CHOP UPR arm, primary screen, cell-based, CHO-CHOP luciferase reporter, luminescence, uHTS. UPR activation; percent of tunicamycin response over DMSO baseline. activation, % at 10 µM. AID 449763, 2010. actives 0.34% (n = 330,000);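 active = at 10 µM dose, activation of 40% or more, normalized to positive control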;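 note: 100% = tunicamycin at 10 µg/mL and 0% = DMSO alone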
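System: CHO CHOP reporter cells. Amount: 500 cells per well. Buffer or medium: F12 medium, 10% FBS. Compound dosing: one dose, 10 µM in 0.5% DMSO. Incubation: 6 h compound exposure at 37 °C after overnight seeding. Technique: Steady-Glo luciferase luminescence. Benchmarks: tunicamycin and DMSO controls.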
Mdm2-MdmX conf: Mdm2-MdmX complex disruptors, retested hits, confirmation, luminescence, single concentration; shares compounds with Mdm2 MdmX PPI; Mdm2-MdmX binding, luminescent assay; inhibition, % at 8 µM; actives 55% (n = 10,000); in the data active = inhibition above about 40%
Full FLuc ctr: full-length luciferase signal inhibition, confirmation, counter-screen for Mdm2/MdmX interaction inhibitor project, cell-based, single concentration, SaOS-2; SaOS-2 full-length luciferase counterscreen, luminescence; actives 77% (n = 6,200); inhibition, % at 8 µM; shares compounds with Mdm2 MdmX PPI;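 active = mean inhibition at 8 µM reaching about 37%, which flags the compound as non-specific, limit read from the data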;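 note: p53-null SaOS-2 cells with luciferase driven by a doxycycline-inducible promoter; compound on cells about two nights before reading with doxycycline added after day one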
* hit, by the source's call; · = no result shown. Shown are actives, neighbours in structure and some others; about 4.1% of the full set was active somewhere.

SMILES	Mdm2 MdmX PPI	Apaf-1 inh	UBC13 inh	UPR XBP1 act	UPR CHOP act	Mdm2-MdmX conf	Full FLuc ctr
O=C(C(Cl)c1ccccc1)N1CCOCC1 (stereo unspecified)	20.7	1.2	-0.3	-5.0	0.8	·	·
Cc1cc(-c2nnc3n2N=C(c2ccc(-c4ccccc4)cc2)CS3)n[nH]1	69.7*	37.1	2.1	8.9	7.3	12.2	·
CC(=O)c1c(C)[nH]c(C(=O)OCc2nnc(-c3ccc([N+](=O)[O-])cc3)o2)c1C	52.6*	-4.6	-8.5	-1.1	0.1	26.4	·
COC(=O)C(C(C)=O)C1=C/C(=N\S(=O)(=O)c2ccc(C)cc2)c2ccccc2C1=O (stereo unspecified)	16.6	20.6	-11.4	0.4	0.3	·	·
CS(=O)(=O)Nc1ccc(C2=NN(C(=O)c3ccco3)C(c3ccccc3F)C2)cc1 (stereo unspecified)	8.1	17.8	-6.5	-1.2	2.0	·	·
O=C(c1ccccc1)N1CN2CN(C(=O)c3ccccc3)CC([N+](=O)[O-])(C2)C1	-18.3	-2.9	14.3	-3.2	-2.0	·	·
COc1ccc2c(C(=O)c3ccc(C)cc3)n(Cc3ccc(C(N)=O)cc3)[n+]([O-])c2c1	28.9	1.1	4.8	2.9	5.5	·	·
CCOc1ccc(S(=O)(=O)N2CCCC(C(=O)N3CCOCC3)C2)cc1Cl (stereo unspecified)	15.5	-5.6	7.0	-2.5	0.9	·	·
O=S(=O)(/C=C/c1ccccc1)Oc1ccccc1	75.8*	-11.8	16.5	2.0	0.4	50.5*	77.8*
COc1ccc(-c2cc(C(=O)N(C)Cc3ccccc3F)c3ccccc3n2)cc1OC	70.1*	32.3	14.3	-5.7	1.3	39.4	105.5*
COCCNC(=O)C1CCC(CNS(=O)(=O)c2c(C)cc(C)cc2C)CC1 (stereo unspecified)	4.5	7.3	-2.7	-1.5	1.6	·	·
Cc1ccc(S(=O)(=O)CCc2nnc(NC(=O)CCl)s2)cc1C	74.8*	-9.4	9.4	0.8	5.0	11.1	·
CC1CCN(S(=O)(=O)c2ccc(NC(=S)NC(=O)c3ccc(Cl)cc3)cc2)CC1	53.5*	10.3	1.0	2.2	4.0	36.2	71.9*
O=[N+]([O-])c1ccccc1-c1ccc(C(=S)N2CCCCC2)o1	-51.9	28.4	-37.8	2.9	8.3	·	·
O=C(COC(=O)CNS(=O)(=O)c1cc(C(F)(F)F)ccc1Cl)NC1CC1	-5.5	0.9	-0.7	-1.2	-1.5	·	·
CCN(C(=O)c1ccc(S(=O)(=O)N(C)C)cc1)C(C)C(=O)Nc1ccc(C)cc1 (stereo unspecified)	-17.1	4.7	-4.9	1.2	0.6	·	·
Cc1ccc(CSCC(=O)Nc2ccccc2C(=O)O)cc1	51.5*	-3.6	-10.2	-3.8	2.6	-13.8	·
CN(Cc1ccc(Cl)cc1)C(=O)CCl	35.7	8.5	0.4	-7.8	5.7	·	·
COc1ccc2c(c1)c(C(=O)N/N=C/c1ccc(Br)cc1)c(C)n2C	56.2*	9.0	-4.9	0.7	0.9	39.5	54.0*
CC1CN(C(=O)C2(C)CC2(Br)Br)CC(C)O1 (stereo unspecified)	17.8	-1.5	7.2	-2.0	1.2	·	·
COc1ccc2nc(SCC(=O)N3CC(=O)Nc4ccccc43)c(C#N)cc2c1	64.6*	10.2	40.5	-2.6	-0.1	67.7*	46.4*
COc1cccc(Cn2nnc(C(=O)Nc3cc(Cl)ccc3OC)c2N)c1	15.7	-4.0	16.4	12.7	-1.9	·	·
Cc1ccc(-c2csc(NC(=O)c3cc([N+](=O)[O-])ccc3N3CCOCC3)n2)cc1	28.8	-3.6	-16.4	-1.5	2.2	·	·
CCOC(=O)c1nn(-c2ccc(OCC)cc2)c2nc(-c3cccc(OC)c3)c(C#N)c(=O)n12	10.9	0.5	40.3	-0.7	0.6	·	·
CCOc1ccc(Br)cc1/C(C)=N\NC1=NCCN1	69.5*	-0.4	12.3	-6.8	1.0	54.8*	56.5*
SMILES	Mdm2 MdmX PPI	Apaf-1 inh	UBC13 inh	UPR XBP1 act	UPR CHOP act	Mdm2-MdmX conf	Full FLuc ctr
CC1CCN(CC(O)CN2c3ccccc3Sc3ccccc32)CC1 (stereo unspecified)	53.9*	3.9	12.2	0.1	-0.2	15.9	·
CN(C)N1C(N)=C(C#N)C(c2cccc3ccccc23)C2=C1CC(c1ccccc1)CC2=O (stereo unspecified)	63.5*	3.7	1.1	-2.6	4.7	62.7*	42.5*
OCCN(CCO)c1ncnc2c1sc1nc(N3CCOCC3)c3c(c12)CCCC3	16.2	12.4	29.9	6.6	0.4	·	·
CC(=O)c1c(C)[nH]c(C(=O)Nc2nc(-c3ccc(-c4ccccc4)cc3)cs2)c1C	87.5*	27.2	-22.6	6.7	14.4	43.9*	100.2*
Cc1ccc(N=Nc2ccc(O)c3ncccc23)cc1C	78.2*	-4.5	-119.5	2.6	37.4	87.5*	25.6
Cc1c(C(=O)N2CCC(C)CC2)oc2ccc3c(c12)C(O)CC1(CCCCC1)O3 (stereo unspecified)	75.6*	27.5	-6.3	15.4	-0.3	23.4	·
CC(=O)c1c(C)[nH]c(C(=O)OC(C)C(=O)Nc2ccc(C)c(S(=O)(=O)N3CCOCC3)c2)c1C (stereo unspecified)	44.2	20.3	4.4	-2.7	-0.5	·	·
COc1ccc(CN(C)C(=O)C2CCN(S(=O)(=O)c3cccs3)CC2)cc1F	6.3	-3.3	5.9	-0.7	-1.7	·	·
CCc1ccc(OCC(=O)Nc2nnc(C3CCCC3)s2)cc1	7.0	-9.2	1.1	2.0	-0.1	·	·
C[C@@]12C(=O)Nc3cc(F)ccc3C(=O)N1[C@H]1c3cc(Br)ccc3OC[C@@H]1[C@@H]2c1ccccc1	55.5*	15.4	-2.9	1.7	-0.6	51.2*	36.4*
CC[C@H](C)[C@H]1O[C@]2(CC[C@@H]1C)C[C@@H]1C[C@@H](CC=C(C)[C@@H](O[C@H]3C[C@H](OC)[C@@H](O[C@H]4C[C@H](OC)[C@@H](O)[C@H](C)O4)[C@H](C)O3)[C@@H](C)C=CC=C3CO[C@@H]4[C@H](O)C(C)=C[C@@H](C(=O)O1)[C@]34O)O2	100.4*	31.5	-14.2	63.5*	39.3	22.8	·
